# Bioassay records: PubChem, The Scripps Research Institute Molecular Screening Center
# OX1R antag-1 – blocks the human orexin 1 receptor; 1.8% of 330,000 active; OX1R-expressing cells, FRET antagonist read-out; inhibition, % at 6.6 µM; O43613; in the data active = inhibition mostly above about 38%, no sharp cut-off; inactive = mostly below about 40%;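 note: 0% = agonist challenge alone and 100% = reference antagonist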
# Target sequence (O43613 whole entry, looked up): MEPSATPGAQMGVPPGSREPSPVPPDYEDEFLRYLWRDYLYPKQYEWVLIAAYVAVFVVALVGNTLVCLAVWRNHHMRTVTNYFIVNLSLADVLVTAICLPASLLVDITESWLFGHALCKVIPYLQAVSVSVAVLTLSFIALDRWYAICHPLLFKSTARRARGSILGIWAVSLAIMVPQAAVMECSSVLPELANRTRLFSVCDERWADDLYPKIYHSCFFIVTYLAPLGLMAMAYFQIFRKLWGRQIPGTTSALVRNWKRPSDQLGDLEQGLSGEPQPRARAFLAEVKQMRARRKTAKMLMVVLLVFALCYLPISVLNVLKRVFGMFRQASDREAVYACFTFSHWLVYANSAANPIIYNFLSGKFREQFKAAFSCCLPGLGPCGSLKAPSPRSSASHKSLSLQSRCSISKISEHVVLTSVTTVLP
# M1 ag parental – counter-screen for M1 agonists: effect in parental CHO-K1 cells; Fluo-8 calcium fluorescence; scaled to maximal ATP response, vehicle zero; 0.48% of 360,000 active; activation, % at 3 µM; in the data active = activation above about 15%;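 note: untransfected CHO-K1 host cells lacking M1 receptor as counterscreen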
# CHO parental Ca – counter-screen for OX1R antagonists: effect in parental CHO cells; parental CHO-K1, ATP-induced calcium, Fluo-8 fluorescence; inhibition, % at 5.6 µM; 0.63% of 330,000 active;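 active = inhibition above that plate's mean sample inhibition plus 3 SD, cut at about 26% in these data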;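 note: 0% = ATP-challenged DMSO wells and 100% = DMSO wells without ATP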
#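 Assay system: parental CHO cells; Read-out basis: percent inhibition of ATP-evoked calcium rise, normalized to controls; Benchmarks: ATP and no-ATP DMSO wells; Compound dosing: single nominal dose of 5.6 µM per compound; Signal: Fluo-8 calcium dye fluorescence; Also added: ATP as calcium-mobilizing challenge; Repeats: singlicate.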
# CHO-K1 Ca PAM – nonselective activator or artifact in parental CHO-K1 calcium assay. ATP EC20, Fluo-8 calcium fluorescence; 0% at ATP EC20, 100% at ATP max. activation, % at 3 µM. 0.02% of 360,000 active;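 active = activation above the run cutoff, the mean activation of all test compounds plus 3 SD, cut at about 40% in these data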;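 note: peak over basal fluorescence ratio in a 140 s read after ATP addition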
# OX1R antag-2 – human HCRTR1 antagonism; O43613; inhibition, % at 5 µM; CHO/OX1R cells, Fluo-8 calcium fluorescence, orexin A; 0.43% of 330,000 active;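 active = inhibition above its plate's threshold, mean inhibition of all tested compounds on the plate plus 3 SD, cut at about 37% in these data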;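 note: 0% = orexin A challenge wells and 100% = SB-334867-A antagonist wells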
# CHO-K1 Ca antag – counter-screen for M1 antagonists: effect in parental CHO-K1 cells | AID 602250 | 0.6% of 360,000 active | inhibition, % at 3 µM | ATP-induced calcium, Fluo-8 fluorescence;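 active = inhibition above a per-plate cutoff, the plate's mean sample inhibition plus 3 SD, cut at about 24% in these data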;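 note: 0% = DMSO plus EC80 ATP and 100% = DMSO alone without ATP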
# OX1R Fluo8 conf – OX1R (human) antagonism, confirmed; shares compounds with OX1R antag-2; CHO/OX1R cells, orexin A calcium Fluo-8 fluorescence; inhibition, % at 5 µM; 38% of 1,100 active; in the data active = inhibition above about 29%;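 note: 0% = agonist challenge alone and 100% = reference antagonist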
# CHO Ca counter – counter-screen: parental CHO calcium response change, triplicate; shares compounds with OX1R antag-2; parental CHO-K1, ATP-induced calcium, Fluo-8 fluorescence; inhibition, % at 5.6 µM; 9.3% of 1,100 active;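 active = inhibition above a per-plate limit, the mean inhibition of that plate's test compounds plus 3 SD, cut at about 25% in these data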;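 note: 0% = ATP challenge with DMSO and 100% = DMSO without ATP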
# Numbers without * were called inactive; nt = no result shown. The list is not random: actives were taken first. Their share in the collection is about 2.9%.
SMILES,OX1R antag-1,M1 ag parental,CHO parental Ca,CHO-K1 Ca PAM,OX1R antag-2,CHO-K1 Ca antag,OX1R Fluo8 conf,CHO Ca counter
COCCN=c1scc(-c2cc(OC)ccc2OC)n1/N=C/c1c[nH]c2ccccc12,41.5,2.8,-0.1,-1.6,30.9,7.5,34.9*,-9.5
COc1cc(CNC(C)c2ccccc2)cc(Br)c1OCc1ccccc1 (stereo not drawn),-1.7,3.8,-3.0,20.5,45.6*,-7.0,22.2,-2.8
COc1cc(OC)c(OC)cc1CN1CCN(c2ccccc2OC)CC1,4.8,0.2,-22.4,8.5,-25.7,-15.3,nt,nt
CNC(=O)c1sc(-c2cccs2)nc1C,34.8,4.3,1.0,8.9,-4.3,-3.0,nt,nt
CCOC(=O)N1CCN(C(=O)C[C@@H]2C[C@@]3(C(=O)OC)CCCCC=C3N(Cc3ccc(Cl)cc3Cl)C2=O)CC1,nt,0.7,nt,-6.6,nt,-2.0,nt,nt
Cc1cc(C)n2c(Nc3c(C)cccc3C)c(CC(C)C)nc2n1,nt,0.6,nt,12.4,nt,-15.2,nt,nt
CC(=O)N1c2ccc(S(=O)(=O)NCC3CCC(C(=O)NCc4ccco4)CC3)cc2CC1C (stereo not drawn),14.1,0.8,-8.8,-8.9,-12.9,-8.0,nt,nt
CC1CCCCC1NC(=O)C(Cc1ccccc1)NS(=O)(=O)c1cccs1 (stereo not drawn),25.3,0.6,-20.8,11.4,-28.8,-9.5,nt,nt
CC(=O)Nc1ccc2nc(NC(=O)c3cccs3)sc2c1,19.8,2.1,-7.0,21.0,-8.6,-12.4,nt,nt
CN1Cc2c(N3CCOCC3)nc3sc(C#N)c(N)c3c2CC1(C)C,6.3,0.1,-29.2,12.3,-18.9,-10.1,nt,nt
Cc1cc(C)cc(C(=O)NCC(=O)NNC(=O)CSc2ccccc2F)c1,2.9,-0.5,-16.5,10.7,2.9,-12.7,nt,nt
O=C(Cc1ccccc1)n1nc(-c2ccco2)nc1SCc1ccccc1,8.3,0.3,-4.2,16.7,39.6*,8.5,5.4,-0.6
Cc1cccc(NS(=O)(=O)c2cc3c4c(c2)C(C)C(=O)N4CCC3)c1 (stereo not drawn),33.5,1.7,-13.1,-7.2,28.6,-11.6,0.7,-5.3
CN(Cc1ccccc1)S(=O)(=O)c1ccc2c(c1)n(C)c(=O)c(=O)n2C,18.8,0.2,4.5,12.2,31.9,-0.5,0.8,20.3
O=[N+]([O-])c1ccc(/C=N\NS(=O)(=O)c2ccc(F)cc2)o1,7.2,0.2,1.4,-16.7,26.9,-3.5,-3.1,3.1
O=C(O)c1ccc(Cl)c(NCc2cccnc2)c1,11.6,0.1,3.1,8.6,-6.5,-2.0,nt,nt
O=C(CSc1nnc(NC(=O)C2CC2)s1)Nc1cccc(F)c1,11.9,3.4,-10.6,-5.2,-6.3,5.9,nt,nt
CC(=O)Nc1ccc(NC(=O)CSC2=NS(=O)(=O)c3cc(Cl)ccc3N2)cc1,20.9,0.5,-5.7,-10.2,-5.6,2.0,nt,nt
Cc1ccc(C)c(NC(=O)CN(C)C(=O)Cc2coc3cc(C)c(C)cc23)c1,22.6,0.1,-11.6,-4.1,-14.8,-12.0,nt,nt
COc1cc(NC(=S)NCc2ccco2)cc(OC)c1OC,12.7,0.4,-8.7,11.2,76.7*,-4.1,-4.8,-8.1
COc1ccccc1NC(=O)C(C)OC(=O)C(C)SCC(=O)Nc1ccc(C)cc1 (stereo not drawn),nt,0.1,nt,1.2,nt,2.3,nt,nt
Cc1cc(NC(=O)c2ccccc2NS(=O)(=O)c2c(C)c(C)cc(C)c2C)no1,32.0,0.9,-2.8,12.3,-1.7,-17.7,nt,nt
CCN(c1ccc(OC)cc1)S(=O)(=O)c1cc(-c2cc(C)no2)ccc1C(C)C,31.2,0.0,5.0,22.0,29.4,-16.1,-25.1,-10.6
Clc1cccc(-c2nnc(SC/C=C/c3ccccc3)n2Cc2ccco2)c1,11.9,1.8,18.6,16.4,48.8*,-10.6,13.4,-2.6
Cc1ccc(NC(=S)NC2CCSc3ccccc32)cc1C (stereo not drawn),16.6,0.8,11.2,-8.9,5.7,14.5,nt,nt
SMILES,OX1R antag-1,M1 ag parental,CHO parental Ca,CHO-K1 Ca PAM,OX1R antag-2,CHO-K1 Ca antag,OX1R Fluo8 conf,CHO Ca counter
Cc1nc(CC(=O)Nc2nccs2)cs1,6.0,0.2,-10.7,-11.8,-10.4,-2.1,nt,nt
Cc1ccc(NC(=O)COC(=O)CN2C(=O)C3CCCCC3C2=O)cc1S(=O)(=O)N1CCOCC1 (stereo not drawn),4.3,1.9,3.6,0.2,-30.6,3.7,nt,nt
Cc1ccccc1-c1nnn(Cc2cccc(S(=O)(=O)N3CCOCC3)c2)n1,10.2,15.3*,4.6,-5.2,43.5*,7.8,43.9*,15.5
CN(C)c1nc(N)nc(CSc2nc3cc(Cl)ccc3o2)n1,22.4,1.3,-9.0,5.2,42.8,-13.1,27.1,-2.6
Cc1ccnc(NS(=O)(=O)c2cc([N+](=O)[O-])ccc2C)c1,48.1,-0.1,-0.2,-9.8,30.0,9.6,7.2,17.1
C=CCC[C@@H](Cc1ccc(F)cc1)C(=O)OC[C@@H]1CCCN1C(=O)[C@H](CC=C)CC(=O)N[C@H](CO)Cc1ccccc1,24.2,6.0,-5.7,5.8,65.0*,-3.5,14.3,-13.9
Cc1ccccc1OC(=O)c1cccc(S(=O)(=O)N2CCN(C)CC2)c1,-3.1,0.9,-6.7,-13.3,-8.0,0.2,nt,nt
COC(=O)c1c(C)oc2ccc(N(C(=O)c3ccncc3)S(=O)(=O)c3ccc(C)cc3)cc12,32.4,2.9,16.6,7.6,38.7*,6.1,12.3,13.5
O=C(NCc1cccs1)c1nc(-c2cccs2)no1,13.9,0.2,-0.1,-4.8,-16.2,10.4,nt,nt
CN(C)C(CNC(=S)Nc1ccccc1)c1cccnc1 (stereo not drawn),0.1,0.2,-1.5,20.1,-7.6,-7.2,nt,nt
O=C(CSCc1cccc(CSCC(=O)Nc2ccc3ccccc3c2)n1)Nc1ccc2ccccc2c1,32.8,0.5,11.8,11.3,38.0,-3.7,30.5*,12.2
CCCCOc1ccc(S(=O)(=O)Nc2cc(OC)ccc2OC)cc1,14.9,7.3,16.7,12.4,50.9*,7.6,2.6,5.1
N#C/C(=C\c1ccc(C(=O)O)cc1)c1ccccn1,23.1,1.2,-5.5,16.0,-14.5,-21.5,nt,nt
CCOC(=O)C(Cc1ccccc1)NC(=O)Cn1nnc(-c2ccccc2)n1 (stereo not drawn),25.4,5.3,13.2,4.9,29.2,-1.2,51.9*,17.4
COc1ccc(NC(=O)c2cc(-c3ccc(OC)c(OC)c3)on2)cc1OC,13.6,-0.4,-11.2,-4.2,-16.8,0.1,nt,nt
Cc1cnc(C(=O)Nc2ccc(C)c(S(=O)(=O)N3CCCCCC3)c2)cn1,nt,0.2,nt,5.3,nt,1.8,nt,nt
CCN(CC)S(=O)(=O)c1ccc2oc(SCC(=O)NC3CC3)nc2c1,5.7,1.0,-12.8,-0.3,-13.4,3.3,nt,nt
